ChEMBL document CHEMBL1122989, “Quantitative structure-activity relationships in cytokinin agonistic and antagonistic pyrido[2,3-d]pyrimidine derivatives: insights into receptor topology” (J Med Chem, 1985)
pIC50: −log10 of the molar value.

Tests used:
[1] = Anticytokinin activity was evaluated by 50% of the callus growth on the medium with kinetin but without anti-cytokinin; assay type: functional, Nicotiana tabacum; conditions: read-out: I50
Outline: (§1)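 Test compounds at several concentrations in basal medium containing kinetin; medium adjusted to pH 5.6 with 1 N NaOH and autoclaved at 1.0 kg/cm2 for 15 min. Callus growth was the read-out. I50 (µM) is the concentration giving 50% of the callus growth seen on kinetin medium without anticytokinin.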

Nicotiana tabacum = experiment: Effective concentration required for cytokinin activity for producing maximum response of callus yield; assay type: functional
Outline: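 Callus growth assay run without kinetin, with test compounds at several concentrations in basal medium. Medium adjusted to pH 5.6 with 1 N NaOH and autoclaved at 1.0 kg/cm2 for 15 min. Callus yield was the read-out.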

[2] = Anticytokinin activity was evaluated by 50% of the callus growth on the medium with kinetin but without anti-cytokinin; Insoluble; assay type: functional, Nicotiana tabacum; outline: as §1

| SMILES | pIC50 [1] | E50 (Nicotiana tabacum) [µM] | other results |
| --- | --- | --- | --- |
| CSc1nc(Nc2cccc(C(C)=O)c2)c2cccnc2n1 | 4.88 |  |  |
| CCCCNc1nc(SC)nc2ncccc12 | 6.57 |  |  |
| COc1ccc(Nc2nc(SC)nc3ncccc23)cc1 | 5.03 |  |  |
| CSc1nc(Nc2cc(Cl)cc(Cl)c2)c2cccnc2n1 |  | 0.84 |  |
| CSc1nc(Nc2cccc(Br)c2)c2cccnc2n1 |  | 2.38 |  |
| CSc1nc(Nc2cccc(F)c2)c2cccnc2n1 |  | 3.39 |  |
| CSc1nc(Nc2ccc(C#N)cc2)c2cccnc2n1 | 5.12 |  |  |
| CSc1nc(NC2CC2)c2cccnc2n1 | 5.31 |  |  |
| CSc1nc(Nc2ccc(C)c(C)c2)c2cccnc2n1 |  | 0.92 |  |
| CCOc1ccc(Nc2nc(SC)nc3ncccc23)cc1 | 5.27 |  |  |
| CSc1nc(Nc2ccc([N+](=O)[O-])cc2)c2cccnc2n1 |  |  | I50 [2]: Insoluble |
| CSc1nc(Nc2ccc(Br)cc2)c2cccnc2n1 | 5.24 |  |  |
| CCC(CC)Nc1nc(SC)nc2ncccc12 | 5.57 |  |  |
| CCC(C)Nc1nc(SC)nc2ncccc12 (stereo unspecified) | 6.07 |  |  |
| C=CCNc1nc(SC)nc2ncccc12 | 6.40 |  |  |
| CSc1nc(Nc2cc(C)ccc2C)c2cccnc2n1 |  | 0.96 |  |
| CSc1nc(Nc2cccc(I)c2)c2cccnc2n1 |  | 5.2 |  |
| CSc1nc(NCc2ccccc2)c2cccnc2n1 | 4.60 |  |  |
| CCc1cccc(Nc2nc(SC)nc3ncccc23)c1 |  | 1.91 |  |
| CCCNc1nc(SC)nc2ncccc12 | 6.57 |  |  |
| CSc1nc(Nc2cccc(O)c2)c2cccnc2n1 |  | 5.44 |  |
| CCCCCCCNc1nc(SC)nc2ncccc12 | 5.39 |  |  |
| CSc1nc(Nc2ccc(I)cc2)c2cccnc2n1 |  | 2.21 |  |

| SMILES | pIC50 [1] | E50 (Nicotiana tabacum) [µM] | other results |
| --- | --- | --- | --- |
| CSc1nc(NC2CCCC2)c2cccnc2n1 | 6.31 |  |  |
| CCCCCCNc1nc(SC)nc2ncccc12 | 5.48 |  |  |
| COCCNc1nc(SC)nc2ncccc12 | 5.60 |  |  |
| CSc1nc(Nc2cccc(C)c2)c2cccnc2n1 |  | 1.58 |  |
| CSc1nc(NC2CCC2)c2cccnc2n1 | 6.14 |  |  |
| CCCCC(CC)CNc1nc(SC)nc2ncccc12 (stereo unspecified) | 4.80 |  |  |
| CSc1nc(NCC(C)C)c2cccnc2n1 | 6.27 |  |  |
| CSc1nc(Nc2ccc(F)cc2)c2cccnc2n1 | 5.58 |  |  |
| CSc1nc(Nc2ccc(C(=O)O)cc2)c2cccnc2n1 |  | 12.5 |  |
| CCCCCNc1nc(SC)nc2ncccc12 | 6.19 |  |  |
| CSc1nc(Nc2cccc(C#N)c2)c2cccnc2n1 |  | 2.15 |  |
| CSc1nc(Nc2ccc(Cl)cc2Cl)c2cccnc2n1 |  | 0.95 |  |
| CSc1nc(Nc2ccc(C(C)=O)cc2)c2cccnc2n1 | 5.05 |  |  |
| CNc1nc(SC)nc2ncccc12 | 5.53 |  |  |
| CCc1ccc(Nc2nc(SC)nc3ncccc23)cc1 | 5.15 |  |  |
| CSc1nc(Nc2ccc(Cl)cc2)c2cccnc2n1 | 5.07 |  |  |
| CSc1nc(Nc2cc(C)cc(C)c2)c2cccnc2n1 |  | 2.82 |  |
| CSc1nc(NC2CCCCC2)c2cccnc2n1 | 5.25 |  |  |
| CSc1nc(Nc2ccccc2C)c2cccnc2n1 |  | 3.59 |  |
| CSc1nc(Nc2cccc(C(=O)O)c2)c2cccnc2n1 | 5.04 |  |  |
| CSc1nc(Nc2cccc([N+](=O)[O-])c2)c2cccnc2n1 | 5.45 |  |  |
| CSc1nc(Nc2ccccc2)c2cccnc2n1 | 4.80 |  |  |
| CCOCCNc1nc(SC)nc2ncccc12 | 5.12 |  |  |
